Source: PubChem (several laboratories)
Hits are enriched below; roughly 7.9% of the tested compounds scored in any of these assays.
D1 allo mod = allosterically modulates the human D1 dopamine receptor. HEK293 D1, CRE-luciferase, dopamine EC30 potentiation; actives deviate in either direction. B-score at 10 µM. actives 5.9% (n = 58,000). P21728;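 active means luminescence count or its row- and column-corrected plate score outside the 99.7% band of the plate's sample wells, on either side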
Target sequence (P21728 whole entry, looked up): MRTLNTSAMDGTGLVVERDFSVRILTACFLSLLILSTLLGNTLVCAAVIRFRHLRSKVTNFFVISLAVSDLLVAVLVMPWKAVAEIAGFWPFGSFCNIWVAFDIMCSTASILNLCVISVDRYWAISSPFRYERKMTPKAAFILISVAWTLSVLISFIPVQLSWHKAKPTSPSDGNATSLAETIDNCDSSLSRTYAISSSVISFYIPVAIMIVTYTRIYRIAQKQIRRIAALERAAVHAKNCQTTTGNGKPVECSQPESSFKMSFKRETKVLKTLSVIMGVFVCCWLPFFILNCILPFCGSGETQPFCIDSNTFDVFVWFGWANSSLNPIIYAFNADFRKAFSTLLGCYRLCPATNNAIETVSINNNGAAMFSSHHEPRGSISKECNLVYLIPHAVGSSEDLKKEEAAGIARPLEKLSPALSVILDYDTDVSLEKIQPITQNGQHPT
JNK3 inh = blocks human JNK3 kinase activity; P53779; purified JNK3 kinase activity, HTS; inhibition, % at 8 µM; actives 0.61% (n = 60,000); in the data active means inhibition above about 17%
RORA act = RORA (human) activation. actives 1.5% (n = 65,000). CHO-K1 Gal4-RORA LBD luciferase reporter, luminescence; percent increase over mock-subtracted basal signal. P35398. activation, % at 10 µM;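 active means activation above the mean of all tested compounds plus 3 SD, cut at about 49% in these data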
SF1 activator = activates the human nuclear receptor SF-1. actives 1.9% (n = 65,000). CHO-K1 Gal4-SF-1 LBD luciferase reporter; % increase over DMSO SF-1-specific signal. AID 522. Q13285. activation, % at 10 µM;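 active means activation above the mean activation of all tested compounds plus 3 SD, cut at about 50% in these data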
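material = CHO-K1 cells with Gal4–hSF-1 LBD chimera plus Gal4-driven luciferase | compound = 10 µM single point, 1% DMSO | incubation = 20 h compound exposure at 37 °C after 1 h cell settling | measured by = SteadyLite luciferase luminescence | evaluation = percent activation relative to DMSO median and mock-transfected background | control set = DMSO negative control and −SF1 background wells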
HEK293 NFkB inh = lowers PMA/ionomycin-induced NF-kB signal in HEK293 cells. actives 0.21% (n = 62,000). AID 465. inhibition, % at 3 µM. HEK-293 NF-kB luciferase reporter, luminescence;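 active means inhibition above the mean of all tested compounds plus 3 SD, cut at about 40% in these data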
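Signal: luciferase luminescence; Material: HEK-293 cells with stable firefly luciferase reporter driven by four HIV NF-kB elements; Probe or stimulus: PMA with ionomycin; Replication: tested once; Times: 1 h compound pretreatment, then 16 h stimulation at 37 °C, 5% CO2; Benchmarks: DMSO and 10 µM reference inhibitor; Evaluation: per-plate % inhibition versus controls.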
A number is an active result; . = inactive; / = not tested or not shown; ! = not active in a repeat.

SMILES	D1 allo mod	JNK3 inh	RORA act	SF1 activator	HEK293 NFkB inh
O=C(Nc1cccc2nsnc12)c1cccs1	.	.	78!	.	.
Cc1nc2c(C(=O)N3CCCCC3)cnn2c(C)c1Cc1ccccc1F	.	/	75.5	.	.
Cc1cc(C(=O)CSc2nncs2)c(C)n1-c1ccc2c(c1)OCO2	/	.	.	68.8	.
CCCc1nnc(NC(=O)c2cccc(OC)c2)s1	.	.	57	.	.
CCN(CC)CCCNC(CC(=O)O)C(=O)O (stereo not given)	/	.	.	.	.
COCCN1Cc2cccc(C(=O)NCc3ccc4c(c3)OCO4)c2C1=O	.	22.7	.	.	.
CC1(c2ccc3noc(-c4ccc(Cl)cc4)c3c2)OCCO1	.	.	.	.	.
c1ccc(N2CCN(c3ncnc4sc5c(c34)CCC5)CC2)cc1	.	.	.	.	.
N#C/C(=C(\O)c1ccco1)c1ccccn1	/	19	.	.	.
CCOc1ccc(OCc2cccc(C(=O)O)c2)cc1	-4.51	.	.	.	96.8
CCC(C)C(NC(=O)c1ccccc1NC(=O)c1ccco1)C(=O)NC1CCCCC1 (stereo not given)	.	.	.	.	.
CC(C)c1cc(C(=O)Nc2cccnc2)no1	.	.	61	.	.
CCCn1c(SCCc2ccccc2)nc2c1c(=O)[nH]c(=O)n2C	.	.	.	.	.
CSCCC(Nc1ncnc2ccc(Br)cc12)C(=O)O (stereo not given)	.	19	.	.	.
Cc1nc(NC(=O)c2ccc(Br)s2)sc1C(=O)N(C)C	.	.	70	107	.
COc1cc(C(=O)NCc2cn3ccccc3n2)cc(OC)c1OC	.	58	.	.	.
COc1ccc(CCNCc2csc3nc4ccccc4n23)cc1OC	.	.	.	.	.
COCc1nnc(NS(=O)(=O)c2ccccc2)s1	.	.	.	.	.
CCN(CC)C(=O)Oc1ccc2c(=O)c(-c3ccc(OC)cc3)c(C)oc2c1	.	.	60	.	.
O=C(NCc1ccco1)c1ccc2nc3sc4c(c3c(=O)n2c1)CCCC4	.	.	.	.	.
Cc1csc2nc(CSc3nc4ccccc4o3)cn12	/	.	.	61	/
Oc1cccc(Nc2nc(NCC3CCCO3)c3ccccc3n2)c1 (stereo not given)	-5	.	.	.	.
C=CCn1c(Cc2csc(N)n2)nnc1SCc1ccc(C(=O)OC)cc1	.	.	.	.	.
O=C(NCCN1CCOCC1)c1cc(-c2ccccc2)on1	.	.	.	.	.
Cc1c(NS(=O)(=O)c2ccc3c(c2)c(=O)n(C)c(=O)n3C)c(=O)n(-c2ccccc2)n1C	.	/	.	.	.
SMILES	D1 allo mod	JNK3 inh	RORA act	SF1 activator	HEK293 NFkB inh
COc1cc(-n2c(=O)c3ccccc3n(Cc3cccnc3)c2=O)cc(OC)c1OC	/	.	.	.	.
Cc1csc(NC(=O)c2cc3c(s2)-c2ccccc2OC3)n1	.	.	63	.	.
Cc1cc(-c2ccccc2)n2ncc(C#N)c2n1	.	.	.	.	.
COC(=O)Nc1ccc(OCc2ccccc2)cc1	.	.	.	71.6	.
COC(=O)c1ccccc1NC(=O)CSc1nnc(CNS(=O)(=O)c2ccc(C)cc2)n1C	.	.	.	.	.
CN(Cc1ccccc1)S(=O)(=O)c1ccc(S(=O)(=O)N2CCN(CCC#N)CC2)cc1	.	.	.	.	.
Cc1nc(NC(=O)c2cc3c(s2)CCCCC3)sc1C(=O)N(C)C	.	.	.	60	.
CCOC(=O)c1ccc(N2C(=O)CC(NC3CCN(C(=O)c4cccc(Cl)c4)CC3)C2=O)cc1 (stereo not given)	.	.	.	.	.
O=C1N/C(=C\c2ccccc2)c2ccccc21	.	.	51	63	.
Nc1c(C(=O)c2ccccc2)oc2ccc(Br)cc12	.	.	53	140	.
O=C(NCCN1CCN(c2ccccc2)CC1)C1CCN(S(=O)(=O)N2CCOCC2)CC1	.	.	.	.	.
CC(C)Sc1nnc(Nc2ccccc2)s1	.	.	.	106	.
O=C(CSCc1cccc(F)c1)N1CCN(c2ccccc2)CC1	.	/	53	.	.
COc1ccc(NC(=O)C2CC(=O)OC2(C)C)cc1 (stereo not given)	.	.	.	.	.
O=C(O)c1cccc(OCc2ccccc2Cl)c1	.	.	.	80.1	.
CN(C)c1ccc(C(c2nnnn2C2CCCCC2)N2CCN(C(=O)c3ccco3)CC2)cc1 (stereo not given)	/	.	.	.	.
C(=N\n1cnnc1)/c1ccc2c(c1)OCO2	.	.	.	.	.
Cc1ccc2nc(-c3ccc(S(=O)(=O)N4CCOCC4)cc3)cn2c1	.	.	.	.	.
CCn1c2ccccc2c2nnc(SCC(=O)NC(C(=O)OC)C(C)C)nc21 (stereo not given)	3.7	.	.	.	.
O=C(CSc1nnc(Cn2c(=O)sc3ccccc32)n1CCc1ccccc1)N1CCOCC1	.	.	.	.	.
COc1nc2c(C)cccc2cc1-c1noc(-c2ccncc2)n1	.	.	.	.	.
CC(C)Cn1nc(NS(=O)(=O)c2ccccc2)c2cc3ccccc3nc21	.	.	.	.	.
CC(C)CNS(=O)(=O)c1ccc(S(=O)(=O)N2CCN(CCC#N)CC2)cc1	.	.	.	.	.
COc1cccc(N2C(=O)C(CC(=O)Nc3ccc(F)cc3)N(C3CCCCC3)C2=O)c1 (stereo not given)	.	.	.	.	.
O=C(NCCN1CCOCC1)c1cc(-c2cccs2)on1	.	.	68	.	.
SMILES	D1 allo mod	JNK3 inh	RORA act	SF1 activator	HEK293 NFkB inh
CCCS(=O)(=O)N1CCC(C(=O)NCc2ccccc2Cl)CC1	.	.	.	.	.
O=C(CSc1nncs1)NCc1ccc2c(c1)OCO2	/	.	.	.	.
CCOC(=O)c1ccccc1NC1c2ccccc2C(=O)N1c1ccc(C)cn1 (stereo not given)	.	.	.	62	.
CCOc1ccc(C2C(C(=O)OC)=C(C)N=C3SCCC(=O)N32)cc1OCC (stereo not given)	/	.	.	.	.
NC(=O)c1ccccc1N/C=C/C(=O)c1ccccc1	-2.5	.	.	.	.
O=C(Cn1cnc2ccccc2c1=O)Nc1ccc(-c2nnc3n2CCCCC3)cc1	.	30	.	.	.
CCOc1ccccc1NC(=O)COc1cccc(-n2cnnn2)c1	.	23	.	.	.
CCCCN(CCCNc1ncnc2nc[nH]c12)c1ccccc1	-3.5	.	.	.	.
CC(C)c1ccc(C(=O)CSc2ncn[nH]2)cc1	.	.	53	53	.
c1ccc(-n2ncc3c(NCc4ccco4)ncnc32)cc1	.	20	90	77	.
COc1cc(C2C(C#N)=C(C)NC3=C2C(=O)c2ccccc23)cc(OC)c1OC (stereo not given)	.	.	.	.	43.0
O=C(Cn1c(=O)n(CCCC(=O)NC2CCCC2)c(=O)c2ccccc21)NCCC1=CCCCC1	.	.	.	.	.
COc1ccc(S(=O)(=O)N2CCN(c3c(C)cccc3C)CC2)cc1OC	.	.	.	.	.
COC(=O)c1cc(NC2c3ccccc3C(=O)N2CCN2CCOCC2)cc(C(=O)OC)c1 (stereo not given)	.	.	.	.	.
